In ChEMBL document CHEMBL3588785 (J Med Chem, 2015):
Converted amounts (≈) assume the structure as drawn. The source made the active and inactive calls. No cut-off for these calls is given here.

What was measured:
[1] = target: T1, Mitogen-activated protein kinase 1 (Homo sapiens, UniProt P28482); assay: Covalent binding to ERK2 (unknown origin) after 2 hrs by mass spectrometry
Outline: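 ERK2 protein incubated with compound at 3-fold molar excess over protein, room temperature, 2 hours; sample diluted 10-fold and loaded immediately for intact-mass MS.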

[2] = GSH reactivity assessed as half life
[3] = Stability in pH 7.4 buffer assessed as drug hydrolysis; type: physicochemical
Outline: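 Compound held in pH 7.4 buffer alone at 37 °C, monitored over 11 hrs for hydrolysis.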

[4] = target: T1, Mitogen-activated protein kinase 1; assay: Inhibition of MEK U911-activated ERK2 (unknown origin) using Erktide as substrate preincubated with enzyme for 20 mins prior to substrate addition by RapidFire Mass Spectrometry in presence of ATP at Km concentration
[5] = target: T1, Mitogen-activated protein kinase 1; assay: Inhibition of MEK U911-activated ERK2 (unknown origin) using Erktide as substrate preincubated with enzyme for 20 mins prior to substrate addition by RapidFire Mass Spectrometry in presence of ATP at higher concentration
[6] = target: T1, Mitogen-activated protein kinase 1; assay: Inhibition of ERK2 in human A375 cells harboring B-RAF V600E mutant assessed as decrease in phospho-ERK2 level after 2 hrs by Cellomics ArrayScanTM VTI imaging analysis; type: cell-based, A-375
[7] = target: T2, Mitogen-activated protein kinase; ERK1/ERK2 (Homo sapiens, UniProt P27361+P28482); assay: Inhibition of ERK1/2 in human A375 cells harboring B-RAF V600E mutant assessed as decrease in phospho-RSK level after 2 hrs by Cellomics ArrayScanTM VTI imaging analysis; type: cell-based; conditions: a-375
[8] = target: Dual specificity mitogen-activated protein kinase kinase 1 (Homo sapiens, UniProt Q02750); assay: Inhibition of MEK1 (unknown origin) autophosphorylation incubated with enzyme for 20 mins prior to ATP addition by ADP Glo kinase assay in presence of ATP at Km concentration
Sequence of Dual specificity mitogen-activated protein kinase kinase 1 (Q02750 whole entry): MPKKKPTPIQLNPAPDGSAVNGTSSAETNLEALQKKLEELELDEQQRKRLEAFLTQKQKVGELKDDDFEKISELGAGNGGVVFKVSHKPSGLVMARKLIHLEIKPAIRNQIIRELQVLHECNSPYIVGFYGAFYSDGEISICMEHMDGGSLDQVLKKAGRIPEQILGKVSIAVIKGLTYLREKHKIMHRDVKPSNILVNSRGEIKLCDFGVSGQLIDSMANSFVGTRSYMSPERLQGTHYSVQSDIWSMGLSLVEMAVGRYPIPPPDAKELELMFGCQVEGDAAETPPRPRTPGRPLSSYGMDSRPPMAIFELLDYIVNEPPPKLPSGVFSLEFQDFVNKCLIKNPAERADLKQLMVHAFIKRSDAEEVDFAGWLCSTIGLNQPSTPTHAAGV

[9] = 1-Octanol-aqueous phosphate buffer partition coefficient, logD of the compound at pH 7.4; type: physicochemical
Outline: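 Partition of compound between 1-octanol and aqueous phosphate buffer, pH 7.4; reported as distribution coefficient.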

[10] = Solubility of the compound in aqueous phosphate buffer at 25 degC at pH 7.4 after 24 hrs; type: physicochemical
[11] = organism: Homo sapiens; assay: Selectivity for ERK (unknown origin) over C-RAF (unknown origin) at 1 uM
Outline: (§1)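 Panel of 125 kinases screened with compound at 1 µM; kinases inhibited above 75% were recorded.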

[12] = organism: Homo sapiens; assay: Selectivity for ERK (unknown origin) over MEK1 (unknown origin) at 1 uM; outline: as §1
[13] = Stability to hydrolysis in pH 7.4 buffer measured over 11 hrs at 37 degC
[14] = organism: Homo sapiens; assay: Selectivity for ERK (unknown origin) over DYRK2 (unknown origin) at 1 uM; outline: as §1
[15] = Intrinsic clearance in human liver microsomes; type: ADME; conditions: read-out: CLH
[16] = tested on: Hepatocyte; assay: Intrinsic clearance in rat hepatocytes; type: ADME, cell-based
[17] = tested on: A-375; assay: Antiproliferative activity against human A375 cells harboring B-RAF V600E mutant after 72 hrs by Cellomics ArrayScanTM VTI imaging analysis; type: functional, cell-based; conditions: A-375, 72 h
[18] = organism: Homo sapiens; assay: Selectivity for ERK (unknown origin) over FLT1 (unknown origin) at 1 uM; outline: as §1
[19] = organism: Homo sapiens; assay: Selectivity for ERK (unknown origin) over AUR-B (unknown origin) at 1 uM; outline: as §1
[20] = organism: Homo sapiens; assay: Selectivity for ERK (unknown origin) over AUR-C (unknown origin) at 1 uM; outline: as §1
[21] = organism: Homo sapiens; assay: Selectivity for ERK (unknown origin) over TRKA (unknown origin) at 1 uM; outline: as §1
[22] = organism: Homo sapiens; assay: Selectivity for ERK (unknown origin) over AXL (unknown origin) at 1 uM; outline: as §1
[23] = organism: Homo sapiens; assay: Selectivity for ERK (unknown origin) over CDK1 (unknown origin) at 1 uM; outline: as §1
[24] = organism: Homo sapiens; assay: Selectivity for ERK (unknown origin) over CDK7 (unknown origin) at 1 uM; outline: as §1
[25] = organism: Homo sapiens; assay: Selectivity for ERK (unknown origin) over IGF-1R (unknown origin) at 1 uM; outline: as §1
[26] = organism: Homo sapiens; assay: Selectivity for ERK (unknown origin) over IR (unknown origin) at 1 uM; outline: as §1
[27] = organism: Homo sapiens; assay: Selectivity for ERK (unknown origin) over MET (unknown origin) at 1 uM; outline: as §1
[28] = organism: Homo sapiens; assay: Selectivity for ERK (unknown origin) over FAK (unknown origin) at 1 uM; outline: as §1
[29] = organism: Homo sapiens; assay: Selectivity for ERK (unknown origin) over SRC (unknown origin) at 1 uM; outline: as §1
[30] = Clearance in mouse hepatocytes measured per 10^6 cells; type: ADME, cell-based, Hepatocyte; conditions: read-out: CLH
[31] = AUC (0 to t) in mouse at 100 mg/kg, po; type: ADME, organism-based; conditions: in vivo
[32] = target: Mitogen-activated protein kinase 3 (Mus musculus) (UniProt Q63844); assay: Binding affinity to ERK1 in mouse fibroblasts assessed as half-life
Sequence of Mitogen-activated protein kinase 3 (Mus musculus) (Q63844 whole entry): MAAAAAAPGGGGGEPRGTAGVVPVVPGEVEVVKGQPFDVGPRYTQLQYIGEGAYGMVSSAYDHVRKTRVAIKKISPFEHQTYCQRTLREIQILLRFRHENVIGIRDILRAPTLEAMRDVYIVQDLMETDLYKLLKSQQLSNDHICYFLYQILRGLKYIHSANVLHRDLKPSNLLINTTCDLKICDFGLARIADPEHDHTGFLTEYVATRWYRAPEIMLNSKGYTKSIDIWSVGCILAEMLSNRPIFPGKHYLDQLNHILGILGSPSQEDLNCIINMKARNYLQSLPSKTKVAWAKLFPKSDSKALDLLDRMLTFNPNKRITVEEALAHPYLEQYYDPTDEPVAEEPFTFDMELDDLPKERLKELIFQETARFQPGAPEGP

[33] = target: T2, Mitogen-activated protein kinase; ERK1/ERK2; conditions: Calu-6, 500 nM
[34] = target: Mitogen-activated protein kinase 1 (Mus musculus) (UniProt P63085)
Sequence of Mitogen-activated protein kinase 1 (Mus musculus) (P63085 whole entry): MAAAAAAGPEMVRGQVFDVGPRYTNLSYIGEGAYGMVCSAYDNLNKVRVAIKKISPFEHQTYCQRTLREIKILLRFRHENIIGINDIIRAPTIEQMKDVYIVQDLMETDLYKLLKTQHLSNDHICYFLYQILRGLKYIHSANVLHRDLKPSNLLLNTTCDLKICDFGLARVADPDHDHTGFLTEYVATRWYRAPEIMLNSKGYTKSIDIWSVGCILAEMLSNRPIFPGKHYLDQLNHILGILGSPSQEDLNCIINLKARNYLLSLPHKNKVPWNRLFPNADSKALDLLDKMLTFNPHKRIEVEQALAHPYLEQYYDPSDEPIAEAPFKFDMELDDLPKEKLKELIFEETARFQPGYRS

Structure (SMILES)	IC50 [4] [nM]	IC50 [5] [nM]	IC50 [6] [nM]	IC50 [7] [nM]	IC50 [8] [nM]	logD [9]	solubility at 24 h [10] [µM]	Selectivity ratio [11]	Selectivity ratio [12]	microsomal CLint [15] [µL/min/mg]	CLH [16] [µL/min/mg]	IC50 [17] [nM]	further results
C=CS(=O)(=O)N1CCc2cnc(NC3CCOCC3)nc2C1	370	220	240	1100	> 10000	1	760 (≈ 247 µg/mL)	2	2				Activity [1]: Active; T1/2 [2]: 0.257 h; Stability [3]: Stable; Stability [13]: Stable
C=CC(=O)Nc1ccccc1Nc1nc(N[C@H]2CC[C@H](N(C)C)CC2)ncc1Cl	85	90	72	200	> 10000	0.9	770 (≈ 320 µg/mL)	4	4	< 3	25	120	Selectivity ratio [14]: 4; Selectivity ratio [18]: 4
C=CC(=O)Nc1ccccc1Nc1cc(NC2CCOCC2)ncc1Cl	42	60	120	400	> 10000	2.5	40 (≈ 14.9 µg/mL)	2	2	24	270	680	
COc1cc(O)c2c(c1)/C=C/C[C@H](O)[C@@H](O)C(=O)/C=C/C[C@H](C)OC2=O	5100	3700	1600	5700	3400	1.6	47 (≈ 17 µg/mL)					4100	
CCS(=O)(=O)N1CCc2cnc(NC3CCOCC3)nc2C1	9000	> 10000	10000	> 30000									
O=C(Nc1ccc2[nH]nc(-c3ccncc3)c2c1)[C@@H]1CCN(CC(=O)N2CCN(c3ccc(-c4ncccn4)cc3)CC2)C1						3.2	< 2.1					70	
CNC(=O)c1ccc(F)cc1Nc1cc(Nc2cc(C)nn2C)ncc1C(F)(F)F	44	340	8700	5100	> 10000	3.8	15 (≈ 6.34 µg/mL)					1400	Selectivity ratio [22]: 10; Selectivity ratio [23]: 10; Selectivity ratio [24]: 10; Selectivity ratio [25]: 10; Selectivity ratio [26]: 10; Selectivity ratio [27]: 10; Selectivity ratio [28]: 10; Selectivity ratio [19]: 10; Selectivity ratio [20]: 10; Selectivity ratio [21]: 10
CCC(=O)Nc1ccccc1Nc1nc(NC2CCOCC2)ncc1Cl	480	4000	> 30000	> 30000								6600	
CCS(=O)(=O)Nc1ccc2[nH]nc(-c3ccncc3)c2c1	280	1800	10000	> 30000								> 30000	
C=CS(=O)(=O)N1CCc2[nH]nc(-c3ccnc(C)c3)c2C1	74	110	380	1000	4900	1.6	300 (≈ 91.3 µg/mL)	5	5			1400	Selectivity ratio [18]: 5
CC(C)Nc1cc(-c2c[nH]c(C(=O)N[C@H](CO)c3cccc(Cl)c3)c2)c(Cl)cn1 [ULIXERTINIB]						> 4	8.5 (≈ 3.68 µg/mL)					180	
CNC(=O)c1ccc(F)cc1Nc1cc(NC2CCOCC2)ncc1C(F)(F)F	40	380	2100	2400	> 10000	3.4	8.8 (≈ 3.63 µg/mL)	4				3400	Selectivity ratio [24]: 4; Selectivity ratio [27]: 4; Selectivity ratio [28]: 4
C=CC(=O)Nc1ccccc1Nc1nc(NC2CCOCC2)ncc1C	77	88	170	740	> 10000	2	170 (≈ 60.1 µg/mL)	2	2	13	59	470	
CNC(=O)c1ccccc1Nc1cc(NC2CCOCC2)ncc1Cl	260		7500	10000	> 10000	2.8	290 (≈ 105 µg/mL)						

Second part, led by results:

IC50 [4] [nM]	IC50 [5] [nM]	IC50 [6] [nM]	IC50 [7] [nM]	IC50 [8] [nM]	logD [9]	solubility at 24 h [10] [µM]	Selectivity ratio [11]	Selectivity ratio [12]	microsomal CLint [15] [µL/min/mg]	CLH [16] [µL/min/mg]	IC50 [17] [nM]	Structure (SMILES)	further results
39	47	66	280	260	2.1	990 (≈ 346 µg/mL)			19	33	240	C=CC(=O)Nc1ccccc1Nc1nc(Nc2ccnn2C)ncc1C	
7.5	17	120	470	> 10000	2.2	7 (≈ 2.1 µg/mL)	8				1300	C=CS(=O)(=O)Nc1ccc2[nH]nc(-c3ccncc3)c2c1	Activity [1]: Active; Selectivity ratio [19]: 8; Selectivity ratio [20]: 8; Selectivity ratio [18]: 8; Selectivity ratio [21]: 8
6.9	8.5	22	65	> 10000	2.9	59 (≈ 24 µg/mL)	6	6	38	270	53	C=CC(=O)Nc1ccccc1Nc1nc(NC2CCOCC2)ncc1C(F)(F)F	Selectivity ratio [24]: 6; Selectivity ratio [29]: 6; hepatocyte CLint [30]: 143 µL/min/1e6 cells; AUC(0-t) [31]: 21 µM·h; Selectivity ratio [19]: 6; Selectivity ratio [20]: 6
8.5	5.4	19	69	> 10000	2.7	46 (≈ 17.2 µg/mL)	4		67	200	57	C=CC(=O)Nc1ccccc1Nc1nc(NC2CCOCC2)ncc1Cl	Activity [1]: Active; T1/2 [2]: 2.53 h; Stability [3]: Stable; Selectivity ratio [19]: 4; Selectivity ratio [20]: 4; Selectivity ratio [18]: 4
3.1	3	6.7	28	> 10000	2.3	150 (≈ 56.2 µg/mL)	2	2	13	> 250	41	C=CC(=O)Nc1cnccc1Nc1nc(NC2CCOCC2)ncc1Cl	T1/2 [2]: 0.7 h; Stability [3]: Stable; T1/2 [32]: 120 h; inhibition [33]: Active; T1/2 [34]: 54 h
9.9	13	48	120	120	2.4	520 (≈ 192 µg/mL)	7	7	42	120	91	C=CC(=O)Nc1ccccc1Nc1nc(Nc2ccnn2C)ncc1Cl	Selectivity ratio [28]: 7; Selectivity ratio [19]: 7; Selectivity ratio [20]: 7; Selectivity ratio [18]: 7
